Results: ChEMBL document CHEMBL3608286, “Azaphilone and Diphenyl Ether Derivatives from a Gorgonian-Derived Strain of the Fungus Penicillium pinophilum” (J Nat Prod, 2015)
In brackets after ≈: the same amount, converted by molar mass.

How the values were obtained:
Amphibalanus amphitrite [1] = assay: Antifouling activity against larval settlements of Balanus amphitrite Darwin cyprids; assay type: functional, organism-based
Procedure, shortened: (§1)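 Barnacle cyprid larvae tested for inhibition of settlement, following a procedure from earlier literature. SeaNine 211 served as the positive control. EC50 was taken for settlement inhibition and LC50 for larval toxicity, with LC50/EC50 as the ratio.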

Amphibalanus amphitrite [2] = assay: Selectivity index, ratio of CC50 for Balanus amphitrite Darwin cyprids to EC50 for antifouling activity against larval settlements of Balanus amphitrite Darwin cyprids; procedure, shortened: as §1
HeLa = assay: Cytotoxicity against human HeLa cells by neutral red method; assay type: functional, cell-based
Procedure, shortened: (§2)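 Human cancer cell lines (HeLa, Hep-2, RD) assayed by Neutral Red uptake, giving IC50. Adriamycin was the positive control.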

RD = assay: Cytotoxicity against human RD cells by neutral red method; assay type: functional, cell-based; procedure, shortened: as §2
[3] = Cytotoxicity against human Hep2 cells by neutral red method; assay type: functional, cell-based; conditions: HEp-2; procedure, shortened: as §2
[4] = Amphibalanus amphitrite, Darwin, read-out: EC50

Row | SMILES | EC50 (Amphibalanus amphitrite [1]; [4]) [mg/L] | Ratio CC50/EC50 (Amphibalanus amphitrite [2]) | EC50 (Amphibalanus amphitrite [1]) | also measured
1 | CCCCCCCCn1sc(Cl)c(Cl)c1=O | 1.2 (≈ 4.25 µM) | 20.3 |  | 
2 | COc1c([C@H](CC(C)C)OC(C)=O)ccc2c1C(=O)OCc1cc(C)cc(O)c1O2 | 10 (≈ 24.1 µM) | >50 |  | 
3 | C/C=C/C1=CC2=CC(=O)[C@@](C)(OC(=O)c3c(C)cc(O)cc3O)C(=O)C2=CO1 |  |  | Not Active | 
4 | Cc1cc(O)cc(O)c1C(=O)O[C@]1(C)C(=O)C=C2C=C(/C=C/C(=O)O)OC=C2C1=O |  |  | Not Active | 
5 | C/C=C/C1=CC2=CC(=O)[C@@](C)(O)[C@@H](OC(=O)c3c(C)cc(O)cc3O)[C@@H]2CO1 |  |  | Not Active | 
6 | Cc1cc(O)cc(O)c1C(=O)O[C@]1(C)C(=O)C2=C(C=C(/C=C/C(=O)O)OC2)C[C@H]1O |  |  | Not Active | 
7 | C/C=C/C1=CC2=CC(=O)[C@@](C)(O)[C@@H](OC(=O)c3c(C)cc(O)cc3O)C2=CO1 |  |  | Not Active | 
8 | Cc1cc(O)cc(O)c1C(=O)O[C@]1(C)C(=O)C=C2C=C(/C=C/CO)OC[C@H]2[C@@H]1O |  |  | Not Active | 
9 | Cc1cc(O)cc(O)c1C(=O)O[C@H]1[C@@H]2COC(CC(C)O)=CC2=CC(=O)[C@@]1(C)O (some centres undefined) |  |  | Not Active | 
10 | Cc1cc(O)cc(O)c1C(=O)O[C@]1(C)C(=O)C=C2C=C(/C=C/CO)OC=C2C1=O |  |  | Not Active | 
11 | COc1c([C@@H](O)CC(C)C)ccc2c1C(=O)OCc1cc(CO)cc(O)c1O2 | 6 (≈ 15.4 µM) | >50 |  | IC50 (HeLa): 6.1 µM
12 | COc1c([C@@H](O)CC(C)(C)O)ccc2c1C(=O)OCc1cc(C)cc(O)c1O2 | 20 (≈ 51.5 µM) | >50 |  | 
13 | COc1cccc2c1C(=O)c1c(O)c3c(c(O)c1C2=O)C[C@@](O)(C(=O)CO)C[C@@H]3O[C@H]1C[C@H](N)[C@H](O)[C@H](C)O1 [DOXORUBICIN] |  |  |  | IC50 (RD): 2 µM; IC50 [3]: 1.5 µM
14 | COc1c([C@@H](O)CC(C)C)ccc2c1C(=O)OCc1cc(C)cc(O)c1O2 [PENICILLIDE] | 2.6 (≈ 6.98 µM) | >50 |  | IC50 (RD): 7.8 µM; IC50 [3]: 6.7 µM
15 | Cc1cc(O)cc(O)c1C(=O)O[C@H]1[C@@H]2COC(/C=C/CO)=CC2=CC(=O)[C@@]1(C)O [PINOPHILIN B] |  |  | Not Active | 
